Consider five molecules from ChEMBL document CHEMBL3351507, “11H-Pyrido[3',2':4,5]pyrrolo[3,2-c]cinnoline and pyrido[3',2':4,5]pyrrolo[1,2-c][1,2,3]benzotriazine: two new ring systems with antitumor activity” (2014).

One experiment concerns SK-MEL-5. The experiment in a line: Cytotoxicity against human SK-MEL-5 cells assessed as growth inhibition after 72 hrs by MTT assay. Conditions: SK-MEL-5, 72 h. It counts as functional. In outline: (§1)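 NCI 60-cell-line panel screen. Compounds were tested at 5 concentrations in 10-fold dilution (10^-4 to 10^-8 M) across the full panel. GI50 was taken as the molar concentration giving 50% inhibition of net cell growth.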
(Tetrazolium dyes change colour on reduction, which living cells bring about.)

A further experiment relates to SF-295. Briefly: Cytotoxicity against human SF295 cells assessed as growth inhibition after 72 hrs by MTT assay. It counts as functional. The settings on record: SF-295, 72 h. Summed up:
as §1

The next experiment relates to NCI-H322M. The experiment in a line: Cytotoxicity against human NCI-H322M cells assessed as growth inhibition after 72 hrs by MTT assay. The experiment is classed as functional.
Experiment [1] in a line: Cytotoxicity against human OVCAR8 cells assessed as growth inhibition after 72 hrs by MTT assay. The experiment is classed as functional. Conditions: OVCAR-8, 72 h. Summed up:
as §1

The nature of experiment [2]: Cytotoxicity against human PC3 cells assessed as growth inhibition after 72 hrs by MTT assay. It counts as functional. The settings on record: PC-3, 72 h. In outline:
as §1

For another experiment, the system named is MOLT-4. The experiment in a line: Cytotoxicity against human MOLT4 cells assessed as growth inhibition after 72 hrs by MTT assay. It counts as functional. The settings on record: MOLT-4, 72 h.
A further experiment deals with HOP-62. The experiment in a line: Cytotoxicity against human HOP62 cells assessed as growth inhibition after 72 hrs by MTT assay. The settings on record: HOP-62, 72 h. The experiment is classed as functional.
The next experiment deals with HCC 2998. Briefly: Cytotoxicity against human HCC2998 cells assessed as growth inhibition after 72 hrs by MTT assay. The experiment is classed as functional. The settings on record: HCC 2998, 72 h.
Experiment [3] in a line: Cytotoxicity against human HCT15 cells assessed as growth inhibition after 72 hrs by MTT assay. It counts as functional. The settings on record: HCT-15, 72 h.
The next experiment concerns HT-29. Briefly: Cytotoxicity against human HT-29 cells assessed as growth inhibition after 72 hrs by MTT assay. The experiment is classed as functional. The settings on record: HT-29, 72 h.
The next experiment deals with LOX IMVI. Briefly: Cytotoxicity against human LOXIMVI cells assessed as growth inhibition after 72 hrs by MTT assay. It counts as functional.
For the next experiment, the system named is TK-10. The experiment in a line: Cytotoxicity against human TK10 cells assessed as growth inhibition after 72 hrs by MTT assay. It counts as functional. Conditions: TK-10, 72 h. Summed up:
as §1

The test system of a further experiment is ACHN. The experiment in a line: Cytotoxicity against human ACHN cells assessed as growth inhibition after 72 hrs by MTT assay. It counts as functional.
Experiment [4] can be described thus: Binding affinity to DNA (unknown origin) at compound to DNA ratio 0.01 to 0.04 by linear dichroism method. Summed up: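 Linear dichroism spectra were recorded at different compound/DNA ratios in 10 mM phosphate buffer, pH 7.2.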
In experiment [5] the test system is Jurkat. Briefly: Cytotoxicity against human Jurkat cells assessed as growth inhibition after 72 hrs by MTT assay. The experiment is classed as functional. Summed up: (§2)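 Cells were grown in medium with 10% heat-inactivated FBS plus penicillin/streptomycin: RPMI-1640 for Jurkat and CEM, DMEM for A-431, HAM's F12 for LoVo. The doxorubicin-resistant LoVo subclone was kept with 0.1 µg/mL doxorubicin. Cells were seeded at 5x10^3 per well and pre-incubated 24 h at 37 °C.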

For experiment [6], the system named is Jurkat. Briefly: Induction of apoptosis in human Jurkat cells assessed as loss of plasma membrane asymmetry at 250 to 500 nM after 24 hrs by annexin V-FITC/propidium iodide staining-based flow cytofluorimetric analysis. The experiment is classed as functional, cell-based. Summed up:
(§3)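 Jurkat cells were incubated with 250 or 500 nM compound for 6 h or 24 h. They were then double-stained with Annexin V-FITC and propidium iodide and analysed by flow cytometry (488 nm excitation; emission 525 and 585 nm). Mean ± SEM of 3 experiments.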

Experiment [7] addresses T1, DNA topoisomerase 1 (Homo sapiens) (UniProt P11387).
T1 sequence (whole entry): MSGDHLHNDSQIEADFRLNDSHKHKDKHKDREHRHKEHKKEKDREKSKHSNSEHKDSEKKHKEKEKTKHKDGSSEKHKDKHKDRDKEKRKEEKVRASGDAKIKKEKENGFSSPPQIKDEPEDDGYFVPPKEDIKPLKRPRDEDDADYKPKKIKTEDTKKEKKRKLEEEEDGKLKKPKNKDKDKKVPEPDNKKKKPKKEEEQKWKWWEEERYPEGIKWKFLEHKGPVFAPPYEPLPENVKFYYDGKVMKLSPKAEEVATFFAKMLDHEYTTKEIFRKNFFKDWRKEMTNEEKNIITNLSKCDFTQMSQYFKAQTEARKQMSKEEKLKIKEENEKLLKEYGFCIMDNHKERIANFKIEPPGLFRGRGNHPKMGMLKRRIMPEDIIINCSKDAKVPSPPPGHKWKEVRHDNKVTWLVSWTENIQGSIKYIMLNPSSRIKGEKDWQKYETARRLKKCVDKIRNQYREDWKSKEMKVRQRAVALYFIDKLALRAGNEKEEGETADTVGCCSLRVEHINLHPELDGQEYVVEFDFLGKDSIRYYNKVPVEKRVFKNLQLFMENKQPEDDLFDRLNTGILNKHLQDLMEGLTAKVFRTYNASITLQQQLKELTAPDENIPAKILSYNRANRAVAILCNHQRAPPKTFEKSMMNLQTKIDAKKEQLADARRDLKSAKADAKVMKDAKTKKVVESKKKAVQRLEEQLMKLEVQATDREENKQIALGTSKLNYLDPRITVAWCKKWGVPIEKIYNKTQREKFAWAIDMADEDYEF
The experiment in a line: Inhibition of human DNA topoisomerase 1-mediated DNA single strand cleavage at 5 to 100 uM after 30 mins by agarose gel electrophoresis relative to untreated control. In outline: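 Reactions were set up as for relaxation: human topoisomerase I, 0.250 µg pBR322, compound 5-100 µM, 37 °C for 30 min, stopped with SDS/proteinase K. Samples were run on 0.8% agarose containing 0.5 µg/mL ethidium bromide, then destained in water, so that cleaved/nicked DNA could be detected under UV.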

Experiment [8] relates to Jurkat. Briefly: Induction of apoptosis in human Jurkat cells assessed as loss of plasma membrane asymmetry at 250 to 500 nM after 6 hrs by annexin V-FITC/propidium iodide staining-based flow cytofluorimetric analysis. The experiment is classed as functional, cell-based. Summed up: as §3
Experiment [9] has as its system Jurkat. The experiment in a line: Cell cycle arrest in human Jurkat cells assessed as accumulation at S phase at 0.5 uM after 24 hrs by propidium iodide staining-based flow cytometry (reference value: 15.5%). It counts as functional. (In general: A flow cytometer gives signals particle by particle.)
The subject of a further experiment is LoVo. The experiment in a line: Resistance index, ratio of GI50 for human LoVo/DX cells to GI50 for human LoVo cells. The experiment is classed as functional. Summed up: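 CEMVbl-100 (vinblastine-selected CEM) was grown in RPMI-1640 with 0.1 µg/mL vinblastine. LoVoDoxo was grown in HAM's F12 with 0.1 µg/mL doxorubicin; parental CEM and LoVo were grown without drug. Media had 10% FBS. 5x10^3 cells were seeded, preincubated 24 h at 37 °C, then exposed 72 h to compound (DMSO <1%). Read-out was MTT; GI50 came from dose-response curves of ≥3 experiments. RI = GI50 resistant / GI50 parental.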

The nature of experiment [10]: Cytotoxicity against human LoVo/DX cells assessed as growth inhibition after 72 hrs by MTT assay. The experiment is classed as functional. In outline:
as §2

For experiment [11], the system named is Jurkat. Briefly: Induction of apoptosis in human Jurkat cells assessed as mitochondrial membrane potential depolarization after 24 hrs by JC-1 staining-based flow cytometry. The experiment is classed as functional, cell-based. Summed up: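 After 24 h of treatment, Jurkat cells were resuspended in HBSS and stained with JC-1. Flow cytometry measured the percentage of cells with low potential (green monomer fluorescence). Mean ± SEM of 3 experiments.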

Experiment [12] deals with Jurkat. Briefly: Cell cycle arrest in human Jurkat cells assessed as accumulation at G2/M phase at 0.25 uM after 24 hrs by propidium iodide staining-based flow cytometry (reference value: 21.9%). The experiment is classed as functional.

The source made the active and inactive calls. The calls are words filed in the database; no cut-off is given here.

Turning to `COc1cc2nnc3c4cccnc4[nH]c3c2cc1OC`, the 50% growth inhibitory concentration (GI50) (as a rule, the concentration that inhibits growth by half) turned out to be 7330 nM with SK-MEL-5; 2430 nM in the experiment with SF-295; 20600 nM in the experiment with NCI-H322M; 1250 nM in experiment [1]; 1490 nM in [2]; 18 nM with MOLT-4. The 50% growth inhibitory concentration (GI50) was found to be 2260 nM with HOP-62; 1950 nM with HCC 2998; 1430 nM in [3]; 1340 nM in the experiment on HT-29; 1410 nM with LOX IMVI; 2380 nM with TK-10. Further, the GI50 in the experiment with ACHN is 330 nM.

As for `O=Nc1c2cccnc2n2nnc3ccc(Cl)cc3c12`, the 50% growth inhibitory concentration (GI50) in the experiment on SK-MEL-5 stood at 3820 nM; in the experiment on SF-295, 2070 nM; in the experiment on NCI-H322M it was 8600 nM; in experiment [1] it was 1800 nM; in experiment [2] it was 740 nM; in the experiment with MOLT-4, 18 nM. The GI50 was 1440 nM with HOP-62; 8400 nM with HCC 2998; 960 nM in experiment [3]; 910 nM in the experiment with HT-29; 1030 nM in the experiment with LOX IMVI; 940 nM with TK-10. The GI50 in the experiment on ACHN came out at 330 nM.

Regarding `COc1ccc2c(c1)nnn1c3ncccc3c(N=O)c21`, the outcome (in [4]; in the experiment on Jurkat [8]) was inactive. For the same molecule, the GI50 in the experiment on Jurkat [5] amounted to 90 nM; in the experiment on SK-MEL-5, 5010 nM; in the experiment on SF-295 it was 4690 nM; with NCI-H322M it was 9670 nM; in experiment [1], 3900 nM; in the experiment with MOLT-4, 9.4 nM. Further, the GI50 with HOP-62 amounted to 7510 nM; in the experiment with HCC 2998, 7230 nM; in [10] it was 650 nM; in [3], 3130 nM; in the experiment with HT-29, 620 nM; in the experiment with LOX IMVI, 800 nM. The GI50 in the experiment on TK-10 is 5080 nM; with ACHN it was 94 nM. Moreover, the result (with Jurkat [6]; in experiment [7]) was Active. Also, the Activity in the experiment on Jurkat [9] is 27.2%; in the experiment on Jurkat [11] it was “Dose-dependent effect”; in the experiment with Jurkat [12] it was 39.4%. Besides, in the experiment with LoVo, the Ratio was determined as 0.51.

On to `COc1cc2nnn3c4ncccc4c(N=O)c3c2cc1OC`, for which the result (in [4]; in the experiment on Jurkat [8]) was inactive. Moreover, the concentration for 50% growth inhibition (GI50) is 200 nM in the experiment on Jurkat [5]; 12600 nM in the experiment with SK-MEL-5; 2620 nM with SF-295; 22700 nM with NCI-H322M; 820 nM in [1]; 2360 nM in experiment [2]. The GI50 in the experiment with MOLT-4 is below 10 nM; with HOP-62, 1900 nM; with HCC 2998 it was 1000 nM; in [10] it was 4330 nM; in experiment [3], 1620 nM; in the experiment with HT-29, 790 nM. The figures for the concentration for 50% growth inhibition (GI50) in the experiment with LOX IMVI, with TK-10 and in the experiment on ACHN were 920 nM, 5260 nM and 250 nM, respectively. For the same molecule, the result (in the experiment on Jurkat [6]; in experiment [7]) was Active. The Activity was 24.7% with Jurkat [9], “Dose-dependent effect” in the experiment with Jurkat [11] and 47.3% in the experiment on Jurkat [12]. In addition, the Ratio in the experiment on LoVo came to 1.11.

With `COc1ccc2c(c1)nnc1c3cccnc3[nH]c21`, the result (in experiment [4]; with Jurkat [6]; in experiment [7]) was Active. In addition, the GI50 in the experiment on Jurkat [5] worked out at 90 nM; in the experiment on SK-MEL-5, 5850 nM; in the experiment with SF-295, 1590 nM; in the experiment on NCI-H322M it was 10000 nM; in experiment [1] it was 620 nM; with MOLT-4, 29 nM. Also, the GI50 amounted to 5470 nM with HOP-62; 8230 nM with HCC 2998; 1210 nM in experiment [10]; 2260 nM in experiment [3]; 750 nM in the experiment on HT-29; 760 nM with LOX IMVI. For the same molecule, the GI50 with TK-10 turned out to be 4520 nM; with ACHN it was 200 nM. Besides, the outcome in the experiment with Jurkat [8] was inactive. Besides, the values for the Activity in the experiment with Jurkat [9], in the experiment with Jurkat [11] and in the experiment with Jurkat [12] were 28.6%, “Dose-dependent effect” and 45.7%, respectively. In the experiment with LoVo, the Ratio was found to be 0.33.
